From ChEMBL document CHEMBL4732148 (Eur J Med Chem, 2021)
Active and inactive are the calls of the source. The rule behind the calls is not given here.

Columns and labels:
[1] = Stability in pH 8 aqueous buffer assessed as parent compound remaining at 200 uM measured after 4 hrs by UV spectrophotometry; type: physicochemical; conditions: read-out: Stabilty
In short: (§1)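 Compound diluted to […] in aqueous buffers at pH 1.0, 2.0, 4.0, 6.0 or 8.0 and held 4 h at 40 °C. Intact prodrug separated by reverse-phase HPLC. 260 nm peak area after incubation compared with untreated prodrug, giving % remaining.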

Hepatitis C virus [2] = experiment: Antiviral activity against HCV infected in human Huh-7 cells assessed as reduction in viral replication at 500 nM measured within 6 hrs by luciferase reporter gene assay; type: functional, Hepacivirus hominis; set-up: scale not given: the % may be the effect or the level left; conditions: time hrs <=6
In short: (§2)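 Huh7 luciferase replicon cells treated with 500 nM compound or mock for up to 48 h. Cells were lysed at various times and the lysates snap-frozen in liquid nitrogen. All lysates were then assayed for luciferase together.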

[3] = Cytotoxicity against human MCF7 cells assessed as reduction in cell viability measured after 96 hrs by celltiter-glo assay; type: cell-based; conditions: read-out: TC50
[4] = Stability in pH 4 aqueous buffer assessed as parent compound remaining at 200 uM measured after 4 hrs by UV spectrophotometry; type: physicochemical; conditions: read-out: Stabilty; in short: as §1
HepG2 = experiment: Cytotoxicity against human HepG2 cells assessed as reduction in cell viability measured after 96 hrs by celltiter-glo assay; type: functional; conditions: read-out: TC50 (the source's name)
[5] = Stability in pH 2 aqueous buffer assessed as parent compound remaining at 200 uM measured after 4 hrs by UV spectrophotometry; type: physicochemical; conditions: read-out: Stabilty; in short: as §1
[6] = Stability in pH 1 aqueous buffer assessed as parent compound remaining at 200 uM measured after 4 hrs by UV spectrophotometry; type: physicochemical; conditions: read-out: Stabilty; in short: as §1
[7] = Cytotoxicity against HEK293 cells assessed as reduction in cell viability measured after 96 hrs by celltiter-glo assay; type: cell-based; conditions: human, read-out: TC50
[8] = Cytotoxicity against human Huh-7 cells assessed as reduction in cell viability measured after 48 hrs in presence of ENT1 inhibitor NBTI […]; type: cell-based; conditions: with NBTI (ENT1 inhibitor; concentration not stated), read-out: TC50
Hepatitis C virus [9] = experiment: Antiviral activity against HCV infected in human Huh-7 cells assessed as reduction in viral replication at 25 to 1000 nM measured after 48 hrs in presence of deoxycytidine by luciferase reporter gene assay; type: functional, organism-based; conditions: Hepacivirus hominis, dose 25-1000 nM
In short: (§3)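 Huh7 cells carrying an HCV luciferase replicon, grown in DMEM with 10% FBS and G418. Cells treated 48 h continuously with compound at 25–1,000 nM, either alone or together with 50 µM cytidine or 2′-deoxycytidine. Luciferase activity read in lysates. Three biological replicates, SD.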

Hepatitis C virus [10] = experiment: Antiviral activity against HCV infected in human Huh-7 cells assessed as reduction in viral replication preincubated for 2 hrs followed by replacement with fresh culture medium and measured after 46 hrs by luciferase reporter gene assay; type: functional, organism-based, Hepacivirus hominis
In short: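 HCV luciferase-replicon Huh7 cells were seeded at 10,000 cells/well and allowed 24 h to attach. Three biological replicates were exposed to graded compound in DMEM/10% FBS/0.5% DMSO for 2 h only, then the medium was replaced with fresh growth medium for 46 h at 37 °C.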

Hepatitis C virus [11] = experiment: Antiviral activity against HCV infected in human Huh-7 cells assessed as reduction in viral replication at 25 to 1000 nM measured after 48 hrs in presence of cytidine by luciferase reporter gene assay; type: functional, organism-based; conditions: Hepacivirus hominis, dose 25-1000 nM; in short: as §3
[12] = Cytotoxicity against human BXPC-3 cells assessed as reduction in cell viability measured after 96 hrs by celltiter-glo assay; type: cell-based; conditions: read-out: TC50
Hepatitis C virus [13] = experiment: Antiviral activity against HCV infected in human Huh-7 cells assessed as reduction in viral replication measured after 48 hrs by luciferase reporter gene assay; type: functional, organism-based, Hepacivirus hominis; conditions: Huh-7, 48 h
In short: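 Replicon-bearing Huh7 cells seeded at 10,000/well and allowed to attach for 24 h at 37 °C. Triplicate biological wells then treated 48 h with compound in DMEM, 10% FBS, 0.5% DMSO final. Bright-Glo luminescence expressed relative to untreated cells. IC50 from a four-parameter logistic fit.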

[14] = Toxicity in human Huh-7 cells assessed as reduction in cell viability measured after 96 hrs by celltiter-glo assay; type: cell-based; conditions: read-out: TC50
[15] = Stability in pH 6 aqueous buffer assessed as parent compound remaining at 200 uM measured after 4 hrs by UV spectrophotometry; type: physicochemical; conditions: read-out: Stabilty; in short: as §1
Hepatitis C virus [16] = experiment: Antiviral activity against HCV infected in human Huh-7 cells assessed as reduction in viral replication at 500 nM measured after 24 to 30 hrs by luciferase reporter gene assay; type: functional, Hepacivirus hominis; set-up: scale not given: the % may be the effect or the level left; conditions: time 24-30 hrs; in short: as §2
Hepatitis C virus [17] = experiment: Synergistic antiviral activity against HCV infected in human Huh-7 cells assessed as reduction in viral replication measured after 48 hrs in presence of NS5A inhibitor daclatasvir. by luciferase reporter gene assay; type: functional, organism-based; conditions: Hepacivirus hominis
In short: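 Replicon Huh7 cells treated 48 h with compound across 0.001–10,000 nM, each series at a fixed daclatasvir level from 0.005–0.025 nM. Luciferase read as above. A, B and C from the fits gave compound IC50 at each daclatasvir concentration, and these were plotted on an isobologram.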

Hepatitis C virus [18] = experiment: Antiviral activity against HCV infected in human Huh-7 cells assessed as reduction in viral replication measured after 48 hrs in presence of human carboxylesterase 1/2 inhibitor benzil by luciferase reporter gene assay; type: functional, organism-based, Hepacivirus hominis; conditions: Huh-7, 48 h
In short: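 Huh7 cells carrying an HCV luciferase-reporter replicon, grown with 10% FBS and G418, were seeded at 10,000 cells/well and left 24 h to attach. Three biological replicates were treated with graded compound in DMEM/10% FBS/0.5% DMSO with benzil present, for 48 h at 37 °C. Bright-Glo luciferase was read, and IC50 came from a four-parameter logistic fit.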

Hepatitis C virus [19] = experiment: Antiviral activity against HCV infected in human Huh-7 cells assessed as reduction in viral replication at 500 nM measured after 48 hrs by luciferase reporter gene assay; type: functional, organism-based; conditions: Hepacivirus hominis; in short: as §2
[20] = Ratio of gemcitabine TC50 to test compound TC50 for cytotoxicity against human MCF7 cells assessed as reduction in cell viability; type: cell-based
Hepatitis C virus [21] = experiment: Antiviral activity against HCV infected in human Huh-7 cells assessed as reduction in viral replication at 500 nM measured after 36 hrs by luciferase reporter gene assay; type: functional, organism-based; conditions: Hepacivirus hominis; in short: as §2
[22] = Ratio of IC50 for antiviral activity against HCV infected in human Huh-7 cells in presence of human carboxylesterase 1/2 inhibitor benzil to antiviral activity against HCV infected in human Huh-7 cells in absence of human carboxyesterases1/2 inhibitor benzil; type: functional, Hepacivirus hominis
[23] = Prodrug conversion assessed as human carboxylesterase 1/2-mediated gemcitabine release measured after 1 hr by HPLC analysis; type: ADME
Hepatitis C virus [24] = experiment: Antiviral activity against HCV infected in human Huh-7 cells assessed as reduction in viral replication measured after 48 hrs in presence of esterase inhibitor bis-p-nitrophenyl phosphate by luciferase reporter gene assay; type: functional, organism-based, Hepacivirus hominis; conditions: Huh-7, 48 h
[25] = Ratio of gemcitabine TC50 to test compound TC50 for cytotoxicity against human BXPC-3 cells assessed as reduction in cell viability; type: cell-based
[26] = Cytotoxicity against human Huh-7 cells assessed as reduction in cell viability measured after 48 hrs by celltiter-glo assay; type: cell-based; conditions: read-out: TC50
[27] = Ratio of IC50 for antiviral activity against HCV infected in human Huh-7 cells in presence of esterase inhibitor bis-p-nitrophenyl phosphate to antiviral activity against HCV infected in human Huh-7 cells in absence of esterase inhibitor bis-p-nitrophenyl phosphate; type: functional, Hepacivirus hominis
Hepatitis C virus [28] = experiment: Ratio of IC50 for antiviral activity against HCV infected in human Huh-7 cells assessed as reduction in viral replication preincubated for 2 hrs followed by replacement with fresh culture medium and measured after 46 hrs by luciferase reporter gene assay to IC50 for antiviral activity against HCV infected in human Huh-7 cells assessed as reduction in viral replication measured after 48 hrs by …; type: functional, Hepacivirus hominis
Hepatitis C virus [29] = experiment: Synergistic antiviral activity against HCV infected in human Huh-7 cells assessed as reduction in viral replication measured after 48 hrs in presence of NS5B inhibitor PSI-6130. by luciferase reporter gene assay; type: functional, organism-based; conditions: Hepacivirus hominis

Row | SMILES | remaining at 4 h, 200 µM [1] [%] | CC50 at 96 h [3] [nM] | remaining at 4 h, 200 µM [4] [%] | CC50 (HepG2) [nM] | remaining at 4 h, 200 µM [5] [%] | remaining at 4 h, 200 µM [6] [%] | CC50 at 96 h [7] [nM] | CC50 at 48 h [8] [nM] | Activity (Hepatitis C virus [9]) | IC50 (Hepatitis C virus [10]) [nM] | Activity (Hepatitis C virus [11]) | CC50 at 96 h [12] [nM] | IC50 (Hepatitis C virus [13]) [nM] | CC50 at 96 h [14] [nM] | remaining at 4 h, 200 µM [15] [%] | also measured
1 | Nc1ccn([C@@H]2O[C@H](CO)[C@@H](O)C2(F)F)c(=O)n1 [GEMCITABINE] | 100 | 67 | 98 | 310 | 88 | 79 | 560 | > 500000 | inactive | 170 | inactive | 2.9 | 58 | 3400 | 100 | Activity (Hepatitis C virus [2]): 50%
2 | COc1cc(C(=O)Nc2ccn([C@@H]3O[C@H](CO)[C@@H](O)C3(F)F)c(=O)n2)cc(OC)c1OC | 82.7 | 570 | 98.6 | 1700 | 87 | 86 | 1300 | 398000 | inactive | 2800 | inactive | 1800 | 49.3 | 5100 | 99.5 | Activity (Hepatitis C virus [16]): 50%; Activity (Hepatitis C virus [17]): Active; IC50 (Hepatitis C virus [18]): 125 nM; Activity (Hepatitis C virus [19]): Active; selectivity ratio [20]: ≤ 24; Activity (Hepatitis C virus [21]): Active; Ratio IC50 [22]: 2.5; Drug metabolism [23]: Metabolite_Detected; IC50 (Hepatitis C virus [24]): 81 nM; selectivity ratio [25]: ≤ 620; CC50 at 48 h [26]: 490000 nM; Ratio IC50 [27]: 1.6; Ratio IC50 (Hepatitis C virus [28]): 56; Activity (Hepatitis C virus [29]): Active
